Consider five molecules from ChEMBL document CHEMBL1121813, “Dihydrochalcone sweeteners. A study of the atypical temporal phenomena” (1981).

SMILES strings stand for the structures.

Holding throughout (type): functional
For assay [1], the species on record is Homo sapiens. The experiment in a line: Sweet character at a concentration of 251 ppm (mean value). In outline:
(§1)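 Trained human sensory panel (Swartz method) tasted dilute aqueous solutions of the compounds, which had to be ≥95 weight percent pure and free of mutagenicity and toxicity. Taste character is reported as the mean value with 2S_m limits. Data deviating excessively at the 95% confidence level were rejected by the t-value method.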

The species named for assay [2] is Homo sapiens. Kind of assay: Percentage of judgments reporting an aftertaste at a concentration of 251 ppm and character thereof. In short, it runs like this: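 Trained human sensory panel; compounds tasted in aqueous solution. Before panel work, compounds had to be ≥95 weight percent pure (HPLC, proton titration, Karl Fischer) and free of mutagenicity (five Salmonella typhimurium strains, ± microsomal activation) and single oral dose mouse toxicity. Value is the percentage of judgments reporting an aftertaste, with its character recorded as sweet, bitter or bitter-sweet.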

For assay [3], the species on record is Homo sapiens. The experiment in a line: Bitter character at a concentration of 251 ppm (mean value). In short, it runs like this:
(§2)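 Trained human panel tasted aqueous solutions. Each judge reported whether there was an aftertaste and its character (sweet, bitter or bitter-sweet). The value is the percentage of judgments reporting a bitter aftertaste.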

The species entered for assay [4] is Homo sapiens. The experiment in a line: Salty character at a concentration of 251 ppm (mean value). In outline: as §1
The species named for assay [5] is Homo sapiens. The experiment in a line: Intensity calculated on a molar basis relative to a 0.25 M sucrose solution at a concentration of 251 ppm (mean value). In short, it runs like this:
(§3)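 Trained human judges tasted aqueous solutions of the test compound; compounds were first required to be ≥95 weight percent pure and free of mutagenicity (five Salmonella typhimurium strains, ± microsomal activation) and of single oral dose mouse toxicity. Molar intensity I_m = perceived intensity × (0.25 M sucrose / compound molar concentration). The mean is reported with 2S_m limits; outliers were rejected at 95% confidence by t-value.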

Assay [6] is filed under the species Homo sapiens. The experiment in a line: Intensity calculated on a weight basis relative to an 85500 ppm sucrose solution at a concentration of 251 ppm (mean value). In short, it runs like this: (§4)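 Trained human panel tasted aqueous solutions of purity-checked (≥95 weight percent) compounds cleared for mutagenicity and mouse oral toxicity. Weight-basis intensity I_w = perceived intensity × (85500 ppm sucrose / compound concentration in ppm). The mean is reported with 2S_m limits; data deviating excessively at 95% confidence were rejected by the t-value method.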

Assay [7] is filed under the species Homo sapiens. The experiment in a line: Sweet / Bitter character at a concentration of 251 ppm (mean value); […].
The species entered for assay [8] is Homo sapiens. The experiment in a line: Number of taste judgments per compound.
The species named for assay [9] is Homo sapiens. Kind of assay: Experimentally determined perceived intensity of compound at a concentration of 251 ppm (mean value). In short, it runs like this:
(§5)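 Trained human sensory panel of judges tasted aqueous solutions of the compound. Samples had to be ≥95 weight % pure (HPLC, proton titration, Karl Fischer), non-mutagenic in five Salmonella typhimurium strains with and without microsomal activation, and non-toxic in a single-oral-dose mouse test. Perceived intensity (Ip) was read from time–intensity curves at 4- or 6-s intervals and averaged. Outliers at the 95% level were rejected by t-value. Values reported as mean (2Sm).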

Assay [10] is filed under the species Homo sapiens. Kind of assay: Other taste character at a concentration of 251 ppm (mean value). In outline:
as §1

Assay [11] is filed under the species Homo sapiens. The experiment in a line: Sour character at a concentration of 251 ppm (mean value). In short, it runs like this: as §1
Assay [12] is filed under the species Homo sapiens. Kind of assay: Intensity calculated on a molar basis relative to a 0.25 M sucrose solution at a concentration of 248 ppm (mean value). In outline: as §3
Assay [13] is filed under the species Homo sapiens. The experiment in a line: Bitter character at a concentration of 248 ppm (mean value). In short, it runs like this:
as §2

The species named for assay [14] is Homo sapiens. Kind of assay: Intensity calculated on a weight basis relative to an 85500 ppm sucrose solution at a concentration of 248 ppm (mean value). In outline:
as §4

For assay [15], the species on record is Homo sapiens. The experiment in a line: Sweet character at a concentration of 248 ppm (mean value).
For assay [16], the species on record is Homo sapiens. The experiment in a line: Sweet / Bitter character at a concentration of 248 ppm (mean value); 8/92.
The species entered for assay [17] is Homo sapiens. Kind of assay: Percentage of judgments reporting an aftertaste at a concentration of 248 ppm and character thereof. In short, it runs like this: (§6)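 Trained judges tasted aqueous solutions of the compounds, which had to be ≥95 weight percent pure and to have passed mutagenicity and single oral dose toxicity screening. The value is the percentage of panel judgments reporting an aftertaste. Where given, its character is recorded as sweet, bitter or bitter-sweet.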

The species entered for assay [18] is Homo sapiens. Kind of assay: Sour character at a concentration of 248 ppm (mean value).
The species entered for assay [19] is Homo sapiens. The experiment in a line: Experimentally determined perceived intensity of compound at a concentration of 248 ppm (mean value). In short, it runs like this:
as §5

The species named for assay [20] is Homo sapiens. Kind of assay: Other taste character at a concentration of 248 ppm (mean value). In short, it runs like this:
as §1

Assay [21] is filed under the species Homo sapiens. Kind of assay: Salty character at a concentration of 248 ppm (mean value).
The species named for assay [22] is Homo sapiens. The experiment in a line: Experimentally determined perceived intensity of compound at a concentration of 4100 ppm (mean value). In short, it runs like this:
as §5

The species named for assay [23] is Homo sapiens. The experiment in a line: Other taste character at a concentration of 1013 ppm (mean value). In short, it runs like this: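 Trained human panel tasted aqueous solutions of each compound. Aftertaste is scored as the percentage of judgments reporting one, with its character coded sweet (s), bitter (b) or bitter-sweet (bs).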
The species named for assay [24] is Homo sapiens. The experiment in a line: Salty character at a concentration of 1013 ppm (mean value).
Assay [25] is filed under the species Homo sapiens. Kind of assay: Percentage of judgments reporting an aftertaste at a concentration of 1013 ppm and character thereof. In outline:
as §6

For assay [26], the species on record is Homo sapiens. Kind of assay: Sour character at a concentration of 1013 ppm (mean value).
For assay [27], the species on record is Homo sapiens. Kind of assay: Sweet / Bitter character at a concentration of 1013 ppm (mean value); 28/72.
Assay [28] is filed under the species Homo sapiens. Kind of assay: Intensity calculated on a molar basis relative to a 0.25 M sucrose solution at a concentration of 1013 ppm (mean value). In outline:
as §3

The species named for assay [29] is Homo sapiens. Kind of assay: Sweet character at a concentration of 1013 ppm (mean value).
The species named for assay [30] is Homo sapiens. Kind of assay: Intensity calculated on a weight basis relative to an 85500 ppm sucrose solution at a concentration of 1013 ppm (mean value). In outline: as §4
The species named for assay [31] is Homo sapiens. The experiment in a line: Experimentally determined perceived intensity of compound at a concentration of 1013 ppm (mean value). In outline:
as §5

The species named for assay [32] is Homo sapiens. The experiment in a line: Bitter character at a concentration of 1013 ppm (mean value). In short, it runs like this: as §2
The species named for assay [33] is Homo sapiens. Kind of assay: Other taste character at a concentration of 54 ppm (mean value). In outline:
as §1

The species named for assay [34] is Homo sapiens. The experiment in a line: Sweet character at a concentration of 54 ppm (mean value).
For assay [35], the species on record is Homo sapiens. The experiment in a line: Intensity calculated on a molar basis relative to a 0.25 M sucrose solution at a concentration of 54 ppm (mean value). In outline:
as §3

The species named for assay [36] is Homo sapiens. The experiment in a line: Intensity calculated on a weight basis relative to an 85500 ppm sucrose solution at a concentration of 54 ppm (mean value). In outline:
as §4

The species entered for assay [37] is Homo sapiens. Kind of assay: Sweet / Bitter character at a concentration of 54 ppm (mean value); 14/86.
Assay [38] is filed under the species Homo sapiens. Kind of assay: Percentage of judgments reporting an aftertaste at a concentration of 54 ppm and character thereof.
For assay [39], the species on record is Homo sapiens. The experiment in a line: Salty character at a concentration of 54 ppm (mean value).
For assay [40], the species on record is Homo sapiens. Kind of assay: Bitter character at a concentration of 54 ppm (mean value). In outline: as §2
The species named for assay [41] is Homo sapiens. The experiment in a line: Sour character at a concentration of 54 ppm (mean value).
Assay [42] is filed under the species Homo sapiens. Kind of assay: Experimentally determined perceived intensity of compound at a concentration of 54 ppm (mean value). In outline:
as §5

Take `COc1ccc(CCC(=O)c2c(O)cc(OCCCP(=O)([O-])O)cc2O)cc1O.[K+]`: the Taste character is reported as 80 in the assay filed under Homo sapiens [1]; 7 in the assay listed under Homo sapiens [3]; 0 in the assay listed under Homo sapiens [4]; 92 in the assay filed under Homo sapiens [7]; 13 in the assay filed under Homo sapiens [10]; 0 in the assay filed under Homo sapiens [11]. In addition, the Judgments came to 100 in the assay filed under Homo sapiens [2] and 12 in the assay listed under Homo sapiens [8]. Also, in the assay filed under Homo sapiens [5], the IM is reported as 380. Moreover, the IW in the assay filed under Homo sapiens [6] is 280. Further, in the assay listed under Homo sapiens [9], the IP worked out at 0.83.
As to `O=C([O-])COc1cc(O)c(C(=O)CCc2ccc(O)c(O)c2)c(O)c1.[Na+]`, in the assay filed under Homo sapiens [12], the IM is on record as 56. Moreover, the Taste character turned out to be 33 in the assay filed under Homo sapiens [13]; 3 in the assay filed under Homo sapiens [15]; 8 in the assay filed under Homo sapiens [16]; 0 in the assay listed under Homo sapiens [18]; 64 in the assay filed under Homo sapiens [20]; 0 in the assay listed under Homo sapiens [21]. Also, the IW in the assay listed under Homo sapiens [14] was 52. Also, the Judgments in the assay listed under Homo sapiens [17] was 38; in the assay listed under Homo sapiens [8], 12. In the assay listed under Homo sapiens [19], this molecule came in with an IP of 0.15.
In turn, `COc1ccc(-c2cc(=O)c3c(O)cc(OCCCS(=O)(=O)[O-])cc3o2)cc1O.[K+]` had an IP in the assay listed under Homo sapiens [22] of 0. In the assay listed under Homo sapiens [8], this molecule displayed a Judgments of 1.
On to `COc1ccc(/C=C/C(=O)c2ccc(OCCCS(=O)(=O)[O-])cc2O)cc1O.[K+]`, for which the Taste character in the assay listed under Homo sapiens [23] came to 18; in the assay listed under Homo sapiens [24] it was 0; in the assay listed under Homo sapiens [26] it was 0; in the assay listed under Homo sapiens [27] it was 28; in the assay listed under Homo sapiens [29], 23; in the assay listed under Homo sapiens [32] it was 59. The Judgments came out at 100 in the assay listed under Homo sapiens [25] and 12 in the assay listed under Homo sapiens [8]. In addition, the IM in the assay filed under Homo sapiens [28] is given as 50. In addition, the IW in the assay listed under Homo sapiens [30] is recorded as 38. Further, the IP in the assay listed under Homo sapiens [31] is given as 0.45.
As to `COc1ccc(CC(=O)c2c(O)cc(O)cc2O)cc1O`, the Taste character turned out to be 19 in the assay filed under Homo sapiens [33]; 11 in the assay listed under Homo sapiens [34]; 14 in the assay listed under Homo sapiens [37]; 0 in the assay listed under Homo sapiens [39]; 70 in the assay filed under Homo sapiens [40]; 0 in the assay filed under Homo sapiens [41]. The IM in the assay filed under Homo sapiens [35] was 150. Further, the IW in the assay listed under Homo sapiens [36] is given as 170. Further, the Judgments in the assay listed under Homo sapiens [38] came to 0; in the assay listed under Homo sapiens [8], 12. For the same molecule, the IP in the assay listed under Homo sapiens [42] amounted to 0.11.
